Results published in ChEMBL document CHEMBL1154229 (Bioorg Med Chem Lett, 2009).
Calls of active or inactive are those of the source. No cut-off for these calls is given here.

Assays:
[1] = molecular target: T1, Bifunctional epoxide hydrolase 2 (Homo sapiens, UniProt P34913); test: Inhibition of human soluble epoxide hydrolase
T1 sequence (P34913 whole entry): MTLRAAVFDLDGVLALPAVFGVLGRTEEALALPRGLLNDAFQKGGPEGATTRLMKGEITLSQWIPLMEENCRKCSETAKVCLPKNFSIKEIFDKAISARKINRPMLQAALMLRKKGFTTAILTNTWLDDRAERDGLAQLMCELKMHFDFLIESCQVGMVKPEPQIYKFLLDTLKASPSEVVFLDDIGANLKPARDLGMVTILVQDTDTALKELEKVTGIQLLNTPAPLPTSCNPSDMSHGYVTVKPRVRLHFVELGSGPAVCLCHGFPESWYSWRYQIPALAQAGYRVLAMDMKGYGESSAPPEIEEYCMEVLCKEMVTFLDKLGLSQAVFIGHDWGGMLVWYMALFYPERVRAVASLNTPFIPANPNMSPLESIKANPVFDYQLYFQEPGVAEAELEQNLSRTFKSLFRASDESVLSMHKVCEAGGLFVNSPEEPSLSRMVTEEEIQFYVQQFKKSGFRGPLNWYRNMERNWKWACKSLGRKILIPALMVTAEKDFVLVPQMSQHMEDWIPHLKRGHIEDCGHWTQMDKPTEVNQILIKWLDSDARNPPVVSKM

[2] = molecular target: T2, Bifunctional epoxide hydrolase 2 (Rattus norvegicus, UniProt P80299); test: Inhibition of rat soluble epoxide hydrolase
T2 sequence (P80299 whole entry): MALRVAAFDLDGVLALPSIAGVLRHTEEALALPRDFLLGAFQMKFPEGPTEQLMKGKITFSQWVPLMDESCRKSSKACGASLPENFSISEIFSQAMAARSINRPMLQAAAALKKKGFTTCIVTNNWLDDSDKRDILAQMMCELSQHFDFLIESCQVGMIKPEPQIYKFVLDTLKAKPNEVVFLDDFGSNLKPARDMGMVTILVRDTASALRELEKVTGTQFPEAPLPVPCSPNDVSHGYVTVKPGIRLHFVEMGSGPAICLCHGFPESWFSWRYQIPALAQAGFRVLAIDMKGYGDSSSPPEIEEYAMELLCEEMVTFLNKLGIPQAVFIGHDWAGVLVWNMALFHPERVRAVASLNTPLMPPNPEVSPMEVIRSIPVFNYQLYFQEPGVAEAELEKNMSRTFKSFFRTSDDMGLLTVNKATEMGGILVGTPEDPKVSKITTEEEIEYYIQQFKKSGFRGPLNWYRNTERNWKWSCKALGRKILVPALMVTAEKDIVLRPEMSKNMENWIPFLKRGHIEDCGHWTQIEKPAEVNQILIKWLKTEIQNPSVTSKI

[3] = molecular target: T1, Bifunctional epoxide hydrolase 2; test: Inhibition of human soluble epoxide hydrolase in HEK293 cells assessed as DHET production; format: cell-based
Summary of the method: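 Whole-cell 14,15-DHET production assay in HEK293 cells, run with or without 10% human serum. Values come from one or two experiments, each in triplicate, with repeats within 20%.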

[4] = molecular target: T3, Epoxide hydrolase 1 (Homo sapiens, UniProt P07099); test: Inhibition of human microsomal epoxide hydrolase
T3 sequence (P07099 whole entry): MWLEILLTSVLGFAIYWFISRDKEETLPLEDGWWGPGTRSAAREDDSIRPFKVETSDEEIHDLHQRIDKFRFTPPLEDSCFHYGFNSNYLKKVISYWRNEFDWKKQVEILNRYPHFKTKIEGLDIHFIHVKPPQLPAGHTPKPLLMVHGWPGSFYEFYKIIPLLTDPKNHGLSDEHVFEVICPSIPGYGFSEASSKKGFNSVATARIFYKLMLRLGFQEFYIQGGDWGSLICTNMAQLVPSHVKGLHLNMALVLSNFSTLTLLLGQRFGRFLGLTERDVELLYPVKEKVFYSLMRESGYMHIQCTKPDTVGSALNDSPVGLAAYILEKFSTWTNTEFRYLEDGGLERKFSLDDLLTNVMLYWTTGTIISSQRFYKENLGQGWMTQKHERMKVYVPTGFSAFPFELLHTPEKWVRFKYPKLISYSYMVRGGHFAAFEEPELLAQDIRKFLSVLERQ
Summary of the method: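 Human mEH used as the counterscreen enzyme. Values come from one or two experiments, each in triplicate, with repeats within 20%.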

[5] = molecular target: Cytochrome P450 2C9 (Homo sapiens, UniProt P11712); test: Inhibition of CYP2C9; format: ADME
[6] = molecular target: CYP2D6 (Homo sapiens, UniProt P10635); test: (§1) Inhibition of CYP2D6; format: ADME
[7] = molecular target: Cytochrome P450 3A4 (Homo sapiens, UniProt P08684); test: Inhibition of CYP3A4; format: ADME
[8] = Inhibition of potassium channel IKr
[9] = test system: Rattus norvegicus; test: Antihypertensive activity in spontaneously hypertensive rat assessed as change in systolic blood pressure at 50 mg/kg, po up to 8 hrs by telemetry method; format: functional, organism-based; set-up: dose 50 mg/kg; details: Artery
Summary of the method: (§2)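 Spontaneously hypertensive rats dosed orally at 50 mpk. Systolic and diastolic blood pressure, heart rate and pulse pressure recorded by telemetry over 8 h post dose.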

[10] = test system: Rattus norvegicus; test: Antihypertensive activity in spontaneously hypertensive rat assessed as change in diastolic blood pressure at 50 mg/kg, po up to 8 hrs by telemetry method; format: functional, organism-based; set-up: dose 50 mg/kg; details: Artery; summary of the method: as §2
[11] = molecular target: Cytochrome P450 2D6 (Homo sapiens, UniProt P10635); test: as §1; format: ADME
[12] = Bioavailability in rat at 1 mg/kg, iv and 2 mg/kg, po; format: ADME, organism-based; details: in vivo
Summary of the method: (§3)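 Rats dosed IV at 1 mg/kg (n = 2) and PO at 2 mg/kg (n = 3). Blood drug levels measured by LC/MS/MS after protein precipitation with acetonitrile.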

[13] = Clearance in rat at 1 mg/kg, iv and 2 mg/kg, po; format: ADME, organism-based; details: in vivo; summary of the method: as §3
[14] = Volume of distribution at steady state in rat at 1 mg/kg, iv and 2 mg/kg, po; format: ADME, organism-based; details: in vivo, read-out: Vdss; summary of the method: as §3
[15] = Half life in rat at 1 mg/kg, iv and 2 mg/kg, po; format: ADME, organism-based; details: in vivo; summary of the method: as §3
[16] = molecular target: Sodium channel protein type 5 subunit alpha (Homo sapiens, UniProt Q14524); test: Inhibition of Nav1.5 channel
[17] = molecular target: L-type calcium channel; test: Inhibition of calcium channel diltiazem binding site
[18] = molecular target: T4, Cytochrome P450 2C8 (Homo sapiens, UniProt P10632); test: Inhibition of CYP2C8; format: ADME
T4 sequence (P10632 whole entry): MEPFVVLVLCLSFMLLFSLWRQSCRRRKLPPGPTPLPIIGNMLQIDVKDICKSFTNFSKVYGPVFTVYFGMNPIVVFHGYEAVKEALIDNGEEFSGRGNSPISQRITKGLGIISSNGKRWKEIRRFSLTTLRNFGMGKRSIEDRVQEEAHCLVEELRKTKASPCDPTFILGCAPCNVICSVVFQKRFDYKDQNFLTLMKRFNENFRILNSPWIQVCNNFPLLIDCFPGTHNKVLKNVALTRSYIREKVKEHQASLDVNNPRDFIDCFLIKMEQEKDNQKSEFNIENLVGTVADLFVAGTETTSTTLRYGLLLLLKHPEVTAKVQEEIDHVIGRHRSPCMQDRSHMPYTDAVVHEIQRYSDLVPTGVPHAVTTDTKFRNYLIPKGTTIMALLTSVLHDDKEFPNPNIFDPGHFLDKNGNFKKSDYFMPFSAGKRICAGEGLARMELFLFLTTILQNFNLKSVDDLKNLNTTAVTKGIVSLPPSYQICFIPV

Sequence of Cytochrome P450 2D6 (P10635 whole entry): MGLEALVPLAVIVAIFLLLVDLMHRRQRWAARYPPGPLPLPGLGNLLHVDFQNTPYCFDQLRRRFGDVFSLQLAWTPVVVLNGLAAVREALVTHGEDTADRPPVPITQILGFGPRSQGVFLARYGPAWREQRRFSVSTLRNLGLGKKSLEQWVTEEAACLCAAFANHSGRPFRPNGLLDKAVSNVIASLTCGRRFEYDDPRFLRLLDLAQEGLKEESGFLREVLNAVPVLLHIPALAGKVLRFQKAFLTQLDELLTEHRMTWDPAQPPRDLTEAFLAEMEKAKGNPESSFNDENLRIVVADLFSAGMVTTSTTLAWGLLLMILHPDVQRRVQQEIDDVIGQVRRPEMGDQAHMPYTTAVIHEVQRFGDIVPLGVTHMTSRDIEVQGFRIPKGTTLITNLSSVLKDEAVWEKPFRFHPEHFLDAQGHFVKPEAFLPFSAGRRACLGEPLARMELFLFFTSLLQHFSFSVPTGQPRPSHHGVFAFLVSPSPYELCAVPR
Sequence of CYP2D6 (P10635 whole entry): as above
Sequence of Sodium channel protein type 5 subunit alpha (Q14524 whole entry): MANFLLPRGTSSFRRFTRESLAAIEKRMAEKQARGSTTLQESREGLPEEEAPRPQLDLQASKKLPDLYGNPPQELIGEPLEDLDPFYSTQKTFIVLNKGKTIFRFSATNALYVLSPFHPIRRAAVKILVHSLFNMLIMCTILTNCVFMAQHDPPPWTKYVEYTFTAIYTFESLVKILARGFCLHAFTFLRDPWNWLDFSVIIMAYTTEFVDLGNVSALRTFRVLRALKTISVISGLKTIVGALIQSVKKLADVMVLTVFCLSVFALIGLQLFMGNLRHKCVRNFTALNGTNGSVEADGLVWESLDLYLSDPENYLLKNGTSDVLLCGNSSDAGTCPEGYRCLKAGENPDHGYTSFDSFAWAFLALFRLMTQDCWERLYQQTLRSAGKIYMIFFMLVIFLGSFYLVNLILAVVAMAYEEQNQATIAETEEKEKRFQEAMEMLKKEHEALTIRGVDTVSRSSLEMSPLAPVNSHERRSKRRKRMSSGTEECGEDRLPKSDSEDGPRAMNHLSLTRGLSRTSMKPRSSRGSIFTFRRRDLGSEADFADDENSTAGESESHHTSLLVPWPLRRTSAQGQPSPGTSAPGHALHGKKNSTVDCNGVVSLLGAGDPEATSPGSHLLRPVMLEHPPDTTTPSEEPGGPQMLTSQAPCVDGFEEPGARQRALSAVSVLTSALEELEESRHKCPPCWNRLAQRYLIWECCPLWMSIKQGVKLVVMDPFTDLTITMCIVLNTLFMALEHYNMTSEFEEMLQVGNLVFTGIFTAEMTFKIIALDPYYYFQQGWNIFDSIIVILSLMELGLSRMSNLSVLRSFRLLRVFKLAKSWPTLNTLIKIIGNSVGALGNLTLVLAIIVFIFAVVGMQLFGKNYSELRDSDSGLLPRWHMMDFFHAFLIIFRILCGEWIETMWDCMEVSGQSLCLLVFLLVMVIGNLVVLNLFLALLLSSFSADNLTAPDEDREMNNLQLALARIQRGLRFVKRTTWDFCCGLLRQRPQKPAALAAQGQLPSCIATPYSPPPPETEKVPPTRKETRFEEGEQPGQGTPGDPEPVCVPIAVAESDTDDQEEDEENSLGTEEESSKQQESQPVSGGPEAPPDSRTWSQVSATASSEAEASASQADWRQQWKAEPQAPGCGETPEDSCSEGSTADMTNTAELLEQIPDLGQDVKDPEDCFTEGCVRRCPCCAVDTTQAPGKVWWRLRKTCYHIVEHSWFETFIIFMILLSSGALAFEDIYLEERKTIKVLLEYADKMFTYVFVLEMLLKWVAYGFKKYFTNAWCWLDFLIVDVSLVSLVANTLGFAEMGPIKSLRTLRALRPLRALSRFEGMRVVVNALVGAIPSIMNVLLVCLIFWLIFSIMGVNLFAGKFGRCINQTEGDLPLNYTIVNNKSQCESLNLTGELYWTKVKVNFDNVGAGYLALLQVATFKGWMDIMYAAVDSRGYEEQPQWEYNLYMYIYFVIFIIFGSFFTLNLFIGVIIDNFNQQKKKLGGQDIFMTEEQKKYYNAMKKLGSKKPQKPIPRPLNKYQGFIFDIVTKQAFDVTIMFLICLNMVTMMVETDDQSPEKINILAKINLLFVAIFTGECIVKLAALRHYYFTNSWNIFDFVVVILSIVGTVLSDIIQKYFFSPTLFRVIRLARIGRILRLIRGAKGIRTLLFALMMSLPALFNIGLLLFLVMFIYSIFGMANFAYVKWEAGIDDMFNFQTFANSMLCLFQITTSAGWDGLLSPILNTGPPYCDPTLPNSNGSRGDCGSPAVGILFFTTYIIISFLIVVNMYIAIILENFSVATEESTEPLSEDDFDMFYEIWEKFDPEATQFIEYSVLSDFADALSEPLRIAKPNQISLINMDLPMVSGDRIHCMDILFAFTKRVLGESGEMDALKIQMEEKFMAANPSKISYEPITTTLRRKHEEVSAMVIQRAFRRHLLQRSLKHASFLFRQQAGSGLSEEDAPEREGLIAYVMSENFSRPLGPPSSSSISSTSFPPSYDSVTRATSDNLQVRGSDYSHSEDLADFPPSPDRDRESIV
Sequence of Cytochrome P450 3A4 (P08684 whole entry): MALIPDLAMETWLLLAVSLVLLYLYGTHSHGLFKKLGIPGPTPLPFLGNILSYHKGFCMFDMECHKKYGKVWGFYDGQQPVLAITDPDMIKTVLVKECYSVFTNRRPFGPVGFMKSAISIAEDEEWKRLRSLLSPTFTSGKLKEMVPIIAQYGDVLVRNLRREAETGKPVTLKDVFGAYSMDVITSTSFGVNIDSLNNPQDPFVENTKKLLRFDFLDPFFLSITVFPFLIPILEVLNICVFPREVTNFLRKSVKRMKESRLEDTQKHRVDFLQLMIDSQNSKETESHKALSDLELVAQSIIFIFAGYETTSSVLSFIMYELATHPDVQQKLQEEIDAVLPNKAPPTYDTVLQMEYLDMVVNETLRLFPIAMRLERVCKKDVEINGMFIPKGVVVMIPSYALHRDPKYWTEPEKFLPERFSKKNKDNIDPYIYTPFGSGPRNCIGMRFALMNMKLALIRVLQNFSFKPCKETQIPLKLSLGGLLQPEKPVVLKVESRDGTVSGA
Sequence of Cytochrome P450 2C9 (P11712 whole entry): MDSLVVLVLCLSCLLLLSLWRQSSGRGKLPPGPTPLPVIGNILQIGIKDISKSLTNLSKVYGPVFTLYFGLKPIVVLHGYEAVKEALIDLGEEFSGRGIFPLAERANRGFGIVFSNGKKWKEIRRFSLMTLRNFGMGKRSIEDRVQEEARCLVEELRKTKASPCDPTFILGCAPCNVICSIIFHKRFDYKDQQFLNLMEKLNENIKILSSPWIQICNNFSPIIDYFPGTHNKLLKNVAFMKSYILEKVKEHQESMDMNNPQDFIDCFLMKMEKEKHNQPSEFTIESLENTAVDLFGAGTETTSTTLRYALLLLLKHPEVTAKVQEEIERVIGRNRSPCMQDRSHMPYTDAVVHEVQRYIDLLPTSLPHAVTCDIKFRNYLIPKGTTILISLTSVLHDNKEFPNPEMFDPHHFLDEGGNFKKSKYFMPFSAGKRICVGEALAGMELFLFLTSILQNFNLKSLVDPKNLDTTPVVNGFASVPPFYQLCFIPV

| IC50 [1] | IC50 [2] | IC50 [3] | IC50 [4] | IC50 [5] | IC50 [6] | IC50 [7] | IC50 [11] | bioavailability [12] | clearance [13] | Vd [14] | half-life [15] | IC50 [17] | IC50 [18] | SMILES | IC50 [8] | Activity [9] | Activity [10] | IC50 [16] |
| --- | --- | --- | --- | --- | --- | --- | --- | --- | --- | --- | --- | --- | --- | --- | --- | --- | --- | --- |
| 0.029 µM | 0.026 µM | 0.013 µM | > 100 µM | < 10 µM | < 10 µM | > 10 µM |  |  |  |  |  |  |  | CC1(c2ccccc2)CCCN(C(=O)NCCc2ccc3nc[nH]c3c2)C1 (stereo not given) | 13 µM |  |  |  |
|  |  |  |  |  |  |  |  |  |  |  |  |  |  | O=C(O)CCC1(c2ccccc2)CCCN(C(=O)Nc2ccc(Cl)cc2)C1 (stereo in doubt) [listing 1 of 2 here] |  | inactive | inactive |  |
|  | 0.026 µM | < 0.001 µM | > 100 µM | > 10 µM |  | > 10 µM | > 10 µM | 13% | 116 mL/min/kg | 0.88 L/kg | 4.4 h |  |  | NC(=O)CCC1(c2ccccc2)CCCN(C(=O)Nc2ccc(Cl)cc2)C1 (stereo not given) | 7 µM |  |  |  |
| 0.005 µM | 0.059 µM | < 0.001 µM | > 100 µM | > 10 µM |  | < 10 µM | 10 µM | 0.17% | 124 mL/min/kg | 1.4 L/kg | 0.39 h |  |  | O=C(Nc1ccc(Cl)cc1)N1CCCC(CCc2nn[nH]n2)(c2ccccc2)C1 (stereo not given) | 3 µM |  |  | > 10 µM |
|  | 0.076 µM | 0.004 µM | > 100 µM | > 10 µM |  | > 10 µM | > 10 µM | 84% | 4 mL/min/kg | 0.8 L/kg | 3.2 h | > 30 µM |  | O=C(O)CCC1(c2ccccc2)CCCN(C(=O)Nc2ccc(Cl)cc2)C1 (stereo in doubt; 2b) | > 30 µM |  |  | > 10 µM |
| 0.005 µM | 0.069 µM | 0.002 µM | > 100 µM | > 100 µM |  | > 100 µM | > 100 µM |  |  |  |  |  | 65 µM | O=C(O)CCC1(c2ccccc2)CCCN(C(=O)Nc2ccc(Cl)cc2)C1 (stereo in doubt) [listing 2 of 2 here] |  |  |  | > 10 µM |
| 0.001 µM | 0.005 µM | < 0.001 µM | > 100 µM | > 10 µM |  | < 10 µM | > 10 µM | 13% | 43 mL/min/kg | 12 L/kg | 3.9 h | 1.7 µM |  | CC1(c2ccccc2)CCCN(C(=O)Nc2ccc(Cl)cc2)C1 (stereo not given) | 12 µM |  |  | > 10 µM |
| 0.0013 µM | 0.01 µM | < 0.001 µM | > 100 µM | < 10 µM |  | < 10 µM | > 10 µM |  |  |  |  | 5 µM |  | O=C(Nc1ccc(Cl)cc1)N1CCCC(CCCO)(c2ccccc2)C1 (stereo not given) | 6 µM |  |  | > 10 µM |
| 0.001 µM | 0.005 µM |  | 54 µM | > 10 µM | < 10 µM | < 10 µM |  |  |  |  |  | 2 µM |  | CC1(c2ccccc2)CCCN(C(=O)NCCc2ccc(Cl)cc2)C1 (stereo not given) | 9 µM |  |  |  |
| 0.005 µM | 0.12 µM | < 0.001 µM | > 100 µM | > 10 µM |  | > 10 µM | > 10 µM |  |  |  |  | > 30 µM |  | O=C(O)CCC1(c2ccc(C(F)(F)F)cc2)CCCN(C(=O)Nc2ccc(Cl)cc2)C1 (stereo not given) | > 30 µM |  |  | > 10 µM |
| < 0.001 µM | 0.003 µM |  |  | > 10 µM | < 10 µM | < 10 µM |  |  |  |  |  | 2 µM |  | CC1(c2ccccc2)CCCN(C(=O)NCc2ccc(Cl)cc2Cl)C1 (stereo not given) | 20 µM |  |  | < 10 µM |
| 0.012 µM | 0.119 µM | 0.0013 µM | > 100 µM | > 10 µM | < 10 µM | < 10 µM |  | 52% | 59 mL/min/kg | 1.4 L/kg | 0.66 h | 0.1 µM |  | CN(C)CCC1(c2ccccc2)CCCN(C(=O)Nc2ccc(Cl)cc2)C1 (stereo not given) | 0.3 µM |  |  | > 10 µM |
